Experimental data from ChEMBL document CHEMBL1157283, “Cytotoxic xenia diterpenoids from the soft coral Xenia umbellata” (2006).
≈ marks a conversion by molar mass, not a printed value.

Key:
A549 = test: Cytotoxicity against human A549 cells; format: functional, cell-based
In short: (§1)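 Human A549 (lung adenocarcinoma) and HT-29 (colon adenocarcinoma) cells were obtained from ATCC. In vitro cytotoxicity was measured on the cultured cells.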

HT-29 = test: Cytotoxicity against human HT29 cells; format: functional, cell-based; in short: as §1
P388 = test: Cytotoxicity against mouse P388 cells; format: functional; conditions: read-out: ED50 (the source's name)

Compound	Activity (A549)	Activity (HT-29)	EC50 (P388)
C=C1CC[C@@H]2O[C@@]2(C)CC[C@H]2[C@H]1C(=O)O[C@@]2(/C=C/C1OC1(C)C)CO (stereo partly drawn)	Not toxic	Not toxic	
C=C1CC[C@@H]2O[C@@]2(C)CC[C@H]2[C@H]1C(=O)O[C@@]2(/C=C/C1OC1(C)C)COC(C)=O (stereo partly drawn)	Not toxic	Not toxic	
C=C1C[C@@H](O)/C=C(\C)CC[C@@H]2/C(=C\C=C\C(C)(C)O)[C@@H](OC)O[C@H](OC)[C@@H]12	Not toxic	Not toxic	
CC(C)(O)/C=C/C=C(/C=O)[C@H]1CC[C@@]2(C)C[C@](O)(CC[C@H]2O)[C@@H]1C=O	Not toxic	Not toxic	
CC(C)(O)/C=C/C=C1/COC(=O)[C@H]2C3=CC[C@@H](O)[C@@](C)(CC[C@H]12)C3	Not toxic	Not toxic	
C=C(C)C(O)C/C=C(/COC(C)=O)[C@H]1CC[C@@]2(C)C[C@](O)(CC[C@H]2O)[C@@H]1C(=O)OC (stereo partly drawn) [UMBELLACIN B]	Not toxic	Not toxic	1.6 mg/L (≈ 3.77 µM)
COC(=O)[C@@H]1[C@@H](/C(=C\CC(O)C(C)(C)O)COC(C)=O)CC[C@]2(C)[C@@H]3CC[C@]12CO3 (stereo partly drawn) [UMBELLACIN D]	Not toxic	Not toxic	4.2 mg/L (≈ 9.89 µM)
COC(=O)[C@H]1C2=CC[C@@H](O)[C@@](C)(CC[C@@H]1/C(=C\CC(O)C(C)(C)O)COC(C)=O)C2 (stereo partly drawn) [UMBELLACIN E]	Not toxic	Not toxic	3.8 mg/L (≈ 8.95 µM)
C=C1CC/C=C(\C)CC[C@H](/C(=C\CC(O)C(C)(C)O)COC(C)=O)[C@H]1C(=O)OC (stereo partly drawn) [UMBELLACIN F]	Not toxic	Not toxic	3.7 mg/L (≈ 9.06 µM)
C=C1CC[C@@H]2O[C@@]2(C)CC[C@H](/C(=C\CC(O)C(C)(C)O)COC(C)=O)[C@H]1C(=O)OC (stereo partly drawn) [UMBELLACIN H]	Not toxic	Not toxic	3.4 mg/L (≈ 8.01 µM)
COC(=O)[C@@H]1[C@@H](/C(=C\CC(O)C(C)(C)O)COC(C)=O)CC[C@@]2(C)C[C@]1(O)CC[C@H]2O (stereo partly drawn) [UMBELLACIN I]	Not toxic	Not toxic	3.6 mg/L (≈ 8.13 µM)
